An excerpt weighted towards active compounds, which were near 1.5% of everything screened.
Runt-SMMHC FRET: blocks binding of human RUNX1 Runt domain to CBFb-SMMHC; AID 1434; Cerulean-Runt/Venus-CBFb-SMMHC FRET ratio 530/480, 1 h; inhibition, % at 20 µM; 220,000 tested, 0.74% active;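 active = mean inhibition across duplicate retests at 20 µM reaching about 50%, limit read from the data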;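 note: inhibitors lower the FRET ratio by blocking Runt binding to CBFb-SMMHC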
CaV13 ICDI inh: Primary screen for inhibitors of IQ motif and Ca2+-dependent inactivation inhibitor domain binding in CACNA1D, Förster resonance energy transfer in living cells, …; HEK cells, CFP/YFP FRET ICDI-IQ, plate reader, 10 min; percent FRET-ratio fall versus neutral wells; inhibition, % at 12.3 µM; 340,000 tested, 0.098% active;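 active = mean replicate inhibition of at least 30% and at least 1% of replicates passing that level; inconclusive = only one of the two criteria is met; inactive = neither criterion is met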
Runt-CBFb FRET: blocks binding of human RUNX1 Runt domain to CBFb. 220,000 tested, 0.46% active. Cerulean-Runt/Venus-CBFb FRET ratio 530/480, 1 h. Q01196+Q13951. inhibition, % at 20 µM. AID 1496;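 active = inhibition over about 50% at 20 µM in the single-dose screen, limit read from the data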
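test system = Cerulean-tagged RUNX1 Runt domain (FRET donor) fusion protein | reagent = Venus-CBFb binding partner, 100 nM | incubation = protein complex preformed 1 h, compound exposure 1 h, room temperature, dark | detection = FRET fluorescence | read-out basis = loss of energy transfer signal | controls = 5 µM unlabeled CBFb as full-inhibition high control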
Hck Nef HTS: blocks Nef-activated human Hck kinase; Recombinant Hck-YEEI plus Nef, Z-Lyte FRET kinase assay; 220,000 tested, 0.68% active; inhibition, % at 20 µM;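 active = Hck-Nef kinase inhibition above about 50%, limit read from the data; inactive = inhibition below that limit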
Target sequence (P08631 whole entry, looked up): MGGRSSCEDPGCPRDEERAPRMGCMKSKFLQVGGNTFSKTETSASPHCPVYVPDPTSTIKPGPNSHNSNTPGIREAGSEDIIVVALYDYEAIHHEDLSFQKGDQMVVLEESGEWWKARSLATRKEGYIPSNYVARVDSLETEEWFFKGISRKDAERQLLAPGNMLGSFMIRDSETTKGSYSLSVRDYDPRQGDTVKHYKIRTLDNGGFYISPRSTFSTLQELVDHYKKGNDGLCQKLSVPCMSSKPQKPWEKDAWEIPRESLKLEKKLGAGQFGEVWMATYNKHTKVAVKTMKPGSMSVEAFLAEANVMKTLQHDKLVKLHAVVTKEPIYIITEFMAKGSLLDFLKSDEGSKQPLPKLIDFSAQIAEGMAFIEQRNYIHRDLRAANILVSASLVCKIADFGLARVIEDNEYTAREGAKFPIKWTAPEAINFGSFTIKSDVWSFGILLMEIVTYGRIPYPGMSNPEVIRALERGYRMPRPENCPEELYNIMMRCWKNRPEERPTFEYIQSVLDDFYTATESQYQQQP
RanGTP-Imp inh: disruptors of Ran-importin-beta complex formation – biochemical, FRET, CFP-Ran, YFP-importin-beta, homogeneous, primary screen; cell-free CFP-Ran/YFP-importin-beta FRET ratio; inhibition, % (no concentration beside the values); 300,000 tested, 1.1% active; AID 2216;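 active = more than half of the replicate wells show a fall in the fluorescence ratio signal beyond about 16%, limit read from the data, passing the limit was not always enough; inconclusive = exactly half of the replicate wells pass the set limit; inactive = fewer than half of replicates pass the limit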
A number is an active result; – = inactive; ? = inconclusive; · = no result shown.

SMILES | Runt-SMMHC FRET | CaV13 ICDI inh | Runt-CBFb FRET | Hck Nef HTS | RanGTP-Imp inh
CN1CCc2c(sc(NC(=O)Cc3ccc(F)cc3)c2C(N)=O)C1 | · | – | · | · | 131
COCCn1c(N)c(C(=O)OCc2ccccc2)c2nc3ccccc3nc21 | 64.8 | – | – | – | 18.0
CC(=O)c1cccc(-c2ccc3c(=O)[nH]c(Nc4ccccc4)cc3c2)c1 | · | – | · | · | 22
CCc1c(C)nc2ccc(Br)cc2c1SCCC#N | – | – | – | – | –
CCOC(=O)c1c(NC(=O)Cc2ccccc2)sc2c1CCN(C)C2 | · | – | · | · | 76
Cc1noc(C)c1S(=O)(=O)N1CCCC(C(=O)Nc2ccc(Cl)cn2)C1 (stereo unspecified) | – | · | – | – | –
CCN(CC)c1ccc2cc(-c3nnc(-c4ccncc4)o3)c(=O)oc2c1 | 62.6 | – | – | – | ·
Cc1[nH]c(=O)[nH]c(=O)c1/C=N/NC(=O)[C@H](C)NC(=O)OC(C)(C)C | – | · | – | – | –
N#CCc1cnc2ccccc2n1 | – | – | – | – | 29
COc1ccc(C(=O)/C=C/NCc2ccc(C)cc2)cc1 | · | · | · | – | 25
Cc1ccc2nc3nc(NCC4CCCO4)c(C(=O)NC4CCCC4)cc3c(=O)n2c1 (stereo unspecified) | 63.2 | – | – | 163.8 | 180.6
Cc1cc(C)c2nc(N3CCCN(C(=O)c4ccco4)CC3)c(C#N)cc2c1 | 70 | – | – | – | 89
COC(=O)c1cc(NS(=O)(=O)c2ccc(N3CCCCC3)c([N+](=O)[O-])c2)cc(C(=O)OC)c1 | – | · | – | – | –
Cn1c(=O)c2nc3ccccc3nc2n(C)c1=O | 62.6 | – | – | – | –
Cc1ccccc1OCCn1cc(/C=C(\C#N)C(=O)NCc2ccco2)c2ccccc21 | 63 | – | – | – | –
COc1cc(NS(=O)(=O)c2ccc(N/C=C\C(=O)c3ccc(C)cc3)cc2)nc(OC)n1 | · | · | · | – | ?
C(=C\c1nccc2c1[nH]c1ccccc12)/c1ccccc1 | 79.8 | – | – | 163.8 | –
COc1cccc(NC(=O)CN(C)C(=O)c2cc(CN3C(=O)c4ccccc4C3=O)ccc2OC)c1 | · | – | · | · | ·
Cn1c(CNC(=O)c2cccs2)nnc1SCC(=O)Nc1ccccc1 | – | – | – | – | –
CC1=N/C(=C\c2ccc(OC(C)C)cc2)C(=O)N1c1ccc(C(=O)O)cc1 | – | – | – | – | –
CSCCC(NC(=O)c1ccccc1Cl)C(=O)N1CCN(C(c2ccccc2)c2ccccc2)CC1 (stereo unspecified) | · | · | · | · | –
COC(=O)CSc1nc2sc3c(c2c(=O)n1C1CCCCC1)CCN(C)C3 | – | · | – | – | 26
CCCN(CCC)c1nc2ccccc2nc1C(C#N)C(=O)OCCOC (stereo unspecified) | – | · | – | – | 37
COC(=O)c1n[nH]c2ccccc12 | – | · | – | – | 24.2
CCCNC(=O)c1c(N)n(-c2cccc(OC)c2)c2nc3ccccc3nc12 | – | – | 62.4 | 76.5 | 79.7
SMILES | Runt-SMMHC FRET | CaV13 ICDI inh | Runt-CBFb FRET | Hck Nef HTS | RanGTP-Imp inh
CC(=O)Nc1ccc(S(=O)(=O)C(C#N)c2nc3ccccc3nc2NCCO)cc1 (stereo unspecified) | – | – | – | 148 | –
COc1cccc(OC)c1OCC(O)CN1CCN(c2ccccc2)CC1 (stereo unspecified) | – | · | – | – | –
CN(C)CCN(C(=O)c1ccc2ccccc2c1)c1nc2ccc(Br)cc2s1 | · | – | · | · | –
COc1cc(/C=C2/C(=O)NN(c3ccc(Cl)cc3)C2=O)cc(OC)c1O | · | – | · | · | –
COc1ccc(N(C(=O)Cn2cnc3ccccc32)C(C(=O)NC2CCCCC2)c2ccccc2)cc1 (stereo unspecified) | – | – | – | – | ?
COc1ccccc1NC(=O)c1cccc(S(=O)(=O)N2CCN(c3ccccc3)CC2)c1 | · | – | · | · | ·
N#Cc1c(-c2cccc(Br)c2)cc(-c2ccco2)[nH]c1=O | 90 | – | – | – | 72
CC(C)c1ccc(N=C2NN=C(c3cccs3)CS2)cc1 | – | – | – | – | –
COCCNC(=O)c1n[nH]c2ccccc12 | – | – | – | – | ?
O=c1cc(-c2ccc(O)cc2)oc2cc(O)cc(O)c12 | · | – | · | · | –
Cc1ccc(C(CC(=O)O)NC(=O)CN2C(=O)c3ccccc3C2=O)cc1 (stereo unspecified) | · | – | · | · | 69.7
CCCCNC(=O)CN1C(=O)c2cccc(N)c2C1=O | 92.8 | – | – | – | –
Cc1ccc(S(=O)(=O)N2CCC(C(=O)NCc3cccnc3)CC2)cc1 | – | – | – | – | –
COc1cc2ncnc(NCc3ccccc3)c2cc1OC | – | · | – | – | –
COC(=O)C1=C(C)N(CC2CCCO2)C(=O)C1 (stereo unspecified) | – | – | – | – | 17
CCCN(CC(=O)Nc1ccccc1C)C(=O)c1ccc(Cl)c(S(=O)(=O)N2CCCC2)c1 | · | – | · | · | –
O=C1C2CC=CCC2C(=O)N1c1ccc(OCC(O)Cn2nnc3ccccc32)cc1 (stereo unspecified) | – | – | – | – | –
O=C(O)C1C2CCC(C2)C1C(=O)NCCc1cccc(Cl)c1 (stereo unspecified) | · | – | · | · | –
COc1cc(CN2CCC(C(=O)N3CCN(c4ccccc4F)CC3)CC2)ccc1O | – | – | – | – | –
Fc1cccc(NC(=S)NNc2c3ccccc3nc3ccccc23)c1 | 87.0 | – | 88.0 | – | –
CCc1cc(=O)oc2cc(OC(=O)CN3C(=O)NC4(CCCC4)C3=O)ccc12 | · | – | · | · | –
Cc1c(O)ccc2c(CN3CCN(C/C=C/c4ccccc4)CC3)cc(=O)oc12 | 81 | – | – | – | 52
Cc1ccc(NS(=O)(=O)c2cccc(C(=O)NN3CCOCC3)c2)cc1 | – | – | – | – | –
O=C(NC(C(=O)N/N=C/c1c2ccccc2cc2ccccc12)c1n[nH]c(=O)c2ccccc12)c1ccccc1 (stereo unspecified) | – | · | – | – | 97
CC(C)OC(=O)CSc1nc2c(cc1C#N)CCCCC2 | – | – | – | – | –
SMILES | Runt-SMMHC FRET | CaV13 ICDI inh | Runt-CBFb FRET | Hck Nef HTS | RanGTP-Imp inh
O=c1[nH]c(Nc2ccccc2)cc2cc(Br)ccc12 | · | – | · | · | 83
CCN(CC(=O)Nc1ccc(S(N)(=O)=O)cc1)S(=O)(=O)c1cc(C)ccc1OC | – | – | – | – | –
CC(C)C[C@@H](CN)NC(=O)c1nc[nH]c1C(=O)N[C@@H](Cc1ccccc1)C(=O)CNC[C@H](C)NC(=O)c1nc[nH]c1C(=O)N[C@@H](CC(=O)O)C(=O)O | · | – | · | · | ·
COc1cc(C2SCC(=O)N2Cc2ccccc2)ccc1O (stereo unspecified) | · | – | · | · | 17
Cc1ccc(C2C(C#N)=C(N)SC(N)=C2C#N)c(C)c1 | – | · | – | – | 47
Cc1cc(NCCOCCO)n2c(nc3ccccc32)c1C#N | · | – | · | · | 21
O=C(NC(=S)N1CCCCC1c1cccnc1)c1ccc(Br)cc1 (stereo unspecified) | · | – | · | · | 33
CCN1C(=O)c2cccc3c(S(=O)(=O)NCC4CCCO4)ccc1c23 (stereo unspecified) | – | – | – | – | 18
COC(=O)Cn1c2ccc(C)cc2c2nc3ccccc3nc21 | · | – | · | · | 19.8
N#Cc1c(Cl)nc(SCc2ccccc2)nc1-c1ccccc1 | – | · | 113 | – | ·
Cc1cc(C)cc(NC(=O)/C(C#N)=C/c2cn(CC(=O)NCc3ccco3)c3ccccc23)c1 | – | – | – | – | 82
